Measured values reported in ChEMBL document CHEMBL3351585, “Design, synthesis and biological evaluation of novel peptides with anti-cancer and drug resistance-reversing activities” (Eur J Med Chem, 2015).
The source made the active and inactive calls. No cut-off for these calls is given here.

How the values were obtained:
[1] = test system: NCI/ADR-RES; assay: Potentiation of adriamycin-induced cytotoxicity against human MCF7/ADR cells at 10 uM after 48 hrs by MTT assay; type: functional, cell-based
In short: (§1)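 ADM-resistant MCF-7/ADM or K562/ADM cells, grown in RPMI1640 with 10% FBS at 37 °C and 5% CO2, were seeded at 1 × 10^4 per well and held 24 h. Fixed peptide was added, followed by graded ADM concentrations, for 48 h. MTT was then given for 4 h at 37 °C, formazan dissolved in DMSO and absorbance read at 570 nm. Verapamil served as positive control.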

[2] = test system: K562/Adr; assay: Potentiation of adriamycin-induced cytotoxicity against human K562/ADR cells at 10 uM after 48 hrs by MTT assay; type: functional, cell-based; in short: as §1
[3] = Increase in adriamycin uptake in human K562/ADR cells at 10 uM after 2.5 hrs by fluorescence microscopy; type: ADME, cell-based
In short: (§2)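 2 × 10^5 MCF-7/ADM or K562/ADM cells were co-incubated 2.5 h with ADM plus peptide, or with verapamil as comparator. Cells were washed with cold PBS and ADM fluorescence was imaged by fluorescence microscopy.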

[4] = Increase in adriamycin uptake in human MCF7/ADR cells at 10 uM after 2.5 hrs by fluorescence microscopy; type: ADME, cell-based; settings: nci/adr-res; in short: as §2
[5] = Increase in adriamycin uptake in human MCF7/ADR cells at 10 uM after 2.5 hrs by fluorescence spectrophotometry; type: ADME, cell-based; settings: nci/adr-res
In short: (§3)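 2 × 10^5 MCF-7/ADM or K562/ADM cells were co-incubated 2.5 h with ADM plus peptide, or with verapamil as comparator. After washing in cold PBS, cells were lysed in 0.75 M HCl/0.2% Triton X-100 in isopropanol. Lysate ADM fluorescence was measured by spectrofluorometry at ex 460/em 610 nm.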

[6] = Increase in adriamycin uptake in human K562/ADR cells at 10 uM after 2.5 hrs by fluorescence spectrophotometry; type: ADME, cell-based; in short: as §3
[7] = test system: MCF7; assay: Induction of cytochrome c release in mitochondria of human MCF7 cells at 8 uM incubated for 2 hrs by ELISA method (reference value: 347.8 +/- 14.5 ng); type: functional
[8] = Retention time of the compound by UPLC method; type: physicochemical
[9] = test system: MCF7; assay: Induction of mitochondrial membrane potential depolarization in human MCF7 cells at 8 uM incubated for 2 hrs by JC1 staining; type: functional, cell-based
In short: (§4)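 MCF-7 cells plated at 1 × 10^5 per well, grown 24 h, then exposed to peptide for 2 h. Mitochondrial membrane potential was assessed with a JC-1 mitochondrial membrane potential kit. Green (monomer) and red (J-aggregate) fluorescence were imaged, with merged orange taken as normal potential.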

[10] = test system: MCF7; assay: Induction of cytochrome c release in human MCF7 cells at 8 uM incubated for 2 hrs by ELISA method (reference value: 364.2 +/- 20.5 ng); type: functional
[11] = Anticancer activity against human K562/ADR cells after 48 hrs by MTT assay; type: functional, cell-based
In short: (§5)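 Cells grown in RPMI1640 with 10% heat-inactivated FBS and 1% penicillin-streptomycin at 37 °C, 5% CO2. Log-phase cells were seeded at 5 × 10^3/well 24 h before treatment, exposed to a range of peptide concentrations for 48 h, then given MTT for 4 h. Formazan was dissolved in DMSO and A490 read. Survival was computed relative to untreated wells, and IC50 taken from the survival curve.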

[12] = test system: MCF7; assay: Antimigratory activity in human MCF7 cells assessed as inhibition of cell migration at 1 uM incubated for 48 hrs by wound healing assay; type: functional, cell-based
In short: (§6)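 MCF-7 cells were seeded at 2 × 10^5/well and grown 24 h to 90% confluence. A cell-free gap was scratched, and cells migrated in serum-free medium with peptide for 48 h. Wound closure was photographed at 0 h and 48 h.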

[13] = Toxicity in rabbit erythrocytes assessed as induction of hemolysis at 160 uM incubated for 1 hr by microplate reader assay; type: cell-based, Oryctolagus cuniculus; settings: erythrocyte
In short: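 Rabbit red blood cells in PBS were mixed 1:1 by volume with peptide solution and incubated 1 h at 37 °C, then spun at 1000 g for 5 min. Hemoglobin in the supernatant was read at 540 nm. PBS defined 0% hemolysis and 0.1% Triton X-100 defined 100%.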

[14] = test system: MCF7; assay: Induction of cell membrane alteration in human MCF7 cells at 8 uM incubated for 30 mins by acridine orange/ethidium bromide double staining method; type: functional, cell-based
In short: (§7)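 MCF-7 cells were plated at 1 × 10^5/well and grown 24 h, then given peptide for 30 min. Cells were washed twice with PBS and stained 10 min in the dark with cold PBS containing acridine orange and ethidium bromide. Excess dye was washed off, then cells were imaged by fluorescence microscopy. Red EB staining marks membrane-compromised cells.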

[15] = Increase in adriamycin uptake in human MCF7/ADR cells at 1 uM after 2.5 hrs by fluorescence spectrophotometry; type: ADME, cell-based; settings: nci/adr-res; in short: as §3
[16] = test system: K562/Adr; assay: Potentiation of adriamycin-induced cytotoxicity against human K562/ADR cells at 1 uM after 48 hrs by MTT assay; type: functional, cell-based; in short: as §1
[17] = Increase in adriamycin uptake in human MCF7/ADR cells at 1 uM after 2.5 hrs by fluorescence microscopy; type: ADME, cell-based; settings: nci/adr-res; in short: as §2
[18] = test system: K562; assay: Anticancer activity against human K562 cells after 48 hrs by MTT assay; type: functional, cell-based; settings: K562, 48 h; in short: as §5
[19] = test system: MCF7; assay: Induction of cell membrane morphology changes in human MCF7 cells at 8 uM incubated for 30 mins by scanning electron microscopy; type: functional, cell-based
In short: (§8)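 MCF-7 cells were grown 24 h on coverslips at 1 × 10^5/well and exposed to peptide for 30 min. Cells were gently PBS-washed, fixed in 2.5% glutaraldehyde, and examined by scanning electron microscopy.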

[20] = test system: NCI/ADR-RES; assay: Potentiation of adriamycin-induced cytotoxicity against human MCF7/ADR cells at 1 uM after 48 hrs by MTT assay; type: functional, cell-based; in short: as §1
[21] = Drug uptake in cytosol of human MCF7 cells at 8 uM incubated for 5 mins or 30 mins by fluorescein isothiocyanate labeling based fluorescence microscopy; type: ADME, cell-based
In short: (§9)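 MCF-7 cells were plated at 1 × 10^5/well and grown 24 h, then exposed to FITC-labeled peptides for 5 min or 30 min. Cells were washed three times with cold PBS, and intracellular fluorescence was imaged by fluorescence microscopy.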

[22] = test system: MCF7; assay: Induction of cytochrome c release in extracellular region of human MCF7 cells at 8 uM incubated for 2 hrs by ELISA method (reference value: 15.7 +/- 0.77 ng); type: functional
[23] = Increase in adriamycin uptake in human K562/ADR cells at 1 uM after 2.5 hrs by fluorescence microscopy; type: ADME, cell-based; in short: as §2
[24] = Increase in adriamycin uptake in human K562/ADR cells at 1 uM after 2.5 hrs by fluorescence spectrophotometry; type: ADME, cell-based; in short: as §3
[25] = Cytotoxicity against human GES-1 cells after 48 hrs by MTT assay; type: cell-based; settings: GES1, 48 h; in short: as §5
[26] = test system: MCF7; assay: Induction of cytochrome c release in cytoplasm of human MCF7 cells at 8 uM incubated for 2 hrs by ELISA method (reference value: 44.1 +/- 2.7 ng); type: functional
[27] = test system: MCF7; assay: Anticancer activity against human MCF7 cells after 48 hrs by MTT assay; type: functional, cell-based; settings: MCF7, 48 h; in short: as §5
[28] = Anticancer activity against human MCF7/ADR cells after 48 hrs by MTT assay; type: functional, cell-based; settings: NCI/ADR-RES; in short: as §5
[29] = test system: MCF7; assay: Antimigratory activity in human MCF7 cells assessed as inhibition of cell migration at 1 uM incubated for 48 hrs by transwell migration assay; type: functional, cell-based
In short: (§10)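 Transwell chambers with a porous membrane separating upper and lower compartments. 4 × 10^4 MCF-7 cells were placed in the upper chamber in peptide-containing medium and incubated 48 h. Cells that reached the lower membrane surface were counted.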

[30] = test system: MCF7; assay: Induction of cytochrome c release in human MCF7 cells at 5 uM incubated for 2 hrs by ELISA method (reference value: 364.2 +/- 20.5 ng); type: functional
[31] = Increase in adriamycin uptake in human K562/ADR cells at 0.5 uM after 2.5 hrs by fluorescence microscopy; type: ADME, cell-based; in short: as §2
[32] = test system: MCF7; assay: Induction of cytochrome c release in cytoplasm of human MCF7 cells at 5 uM incubated for 2 hrs by ELISA method (reference value: 44.1 +/- 2.7 ng); type: functional
[33] = test system: MCF7; assay: Induction of cell membrane morphology changes in human MCF7 cells at 5 uM incubated for 30 mins by scanning electron microscopy; type: functional, cell-based; in short: as §8
[34] = Increase in adriamycin uptake in human MCF7/ADR cells at 0.5 uM after 2.5 hrs by fluorescence spectrophotometry; type: ADME, cell-based; settings: nci/adr-res; in short: as §3
[35] = test system: NCI/ADR-RES; assay: Potentiation of adriamycin-induced cytotoxicity against human MCF7/ADR cells at 0.5 uM after 48 hrs by MTT assay; type: functional, cell-based; in short: as §1
[36] = Drug uptake in cytosol of human MCF7 cells at 5 uM incubated for 5 mins or 30 mins by fluorescein isothiocyanate labeling based fluorescence microscopy; type: ADME, cell-based; in short: as §9
[37] = test system: MCF7; assay: Induction of cytochrome c release in mitochondria of human MCF7 cells at 5 uM incubated for 2 hrs by ELISA method (reference value: 347.8 +/- 14.5 ng); type: functional
[38] = Increase in adriamycin uptake in human MCF7/ADR cells at 0.5 uM after 2.5 hrs by fluorescence microscopy; type: ADME, cell-based; settings: nci/adr-res; in short: as §2
[39] = test system: MCF7; assay: Induction of mitochondrial membrane potential depolarization in human MCF7 cells at 5 uM incubated for 2 hrs by JC1 staining; type: functional, cell-based; in short: as §4
[40] = test system: MCF7; assay: Antimigratory activity in human MCF7 cells assessed as inhibition of cell migration at 0.5 uM incubated for 48 hrs by transwell migration assay; type: functional, cell-based; in short: as §10
[41] = Increase in adriamycin uptake in human K562/ADR cells at 0.5 uM after 2.5 hrs by fluorescence spectrophotometry; type: ADME, cell-based; in short: as §3
[42] = test system: MCF7; assay: Antimigratory activity in human MCF7 cells assessed as inhibition of cell migration at 0.5 uM incubated for 48 hrs by wound healing assay; type: functional, cell-based; in short: as §6
[43] = test system: MCF7; assay: Induction of cell membrane alteration in human MCF7 cells at 5 uM incubated for 30 mins by acridine orange/ethidium bromide double staining method; type: functional, cell-based; in short: as §7
[44] = test system: MCF7; assay: Induction of cytochrome c release in extracellular region of human MCF7 cells at 5 uM incubated for 2 hrs by ELISA method (reference value: 15.7 +/- 0.77 ng); type: functional
[45] = test system: K562/Adr; assay: Potentiation of adriamycin-induced cytotoxicity against human K562/ADR cells at 0.5 uM after 48 hrs by MTT assay; type: functional, cell-based; in short: as §1

COc1ccc(CCN(C)CCCC(C#N)(c2ccc(OC)c(OC)c2)C(C)C)cc1OC (configuration not stated) [VERAPAMIL]
Activity [1]: Active | Activity [2]: Active | Activity [3]: Active | Activity [4]: Active | Activity [5]: Active | Activity [6]: Active

H-VKRFKKFFRKLKKKV-NH2
Activity [7]: 303.2 ng | Retention_time [8]: 3.22 min | Activity [9]: Active | Activity [10]: 359.1 ng | IC50 [11]: 5.5 µM | inhibition [12]: Active | Activity [13]: Non-toxic | Activity [14]: Active | Activity [15]: Active | Activity [16]: Active | Activity [17]: Active | IC50 [18]: 5.5 µM | Activity [19]: Active | Activity [20]: Active | Drug uptake [21]: Active | Activity [22]: 15 ng | Activity [23]: Active | Activity [24]: Active | IC50 [25]: 123 µM | Activity [26]: 59.6 ng | IC50 [27]: 8.3 µM | IC50 [28]: 8.6 µM | inhibition [29]: Active

H-VKRFKKFFRKLKKLV-NH2
Activity [30]: 354.8 ng | Retention_time [8]: 3.84 min | Activity [31]: Active | Activity [32]: 59.9 ng | Activity [33]: Active | Activity [34]: Active | IC50 [11]: 3.3 µM | Activity [35]: Active | Drug uptake [36]: Active | Activity [13]: Non-toxic | Activity [37]: 303.8 ng | Activity [38]: Active | IC50 [18]: 1.1 µM | Activity [39]: Active | inhibition [40]: Active | IC50 [25]: 77.6 µM | IC50 [27]: 3.6 µM | Activity [41]: Active | inhibition [42]: Active | IC50 [28]: 4.4 µM | Activity [43]: Active | Activity [44]: 14.9 ng | Activity [45]: Active
